From BindingDB's records for doi:10.1021/jm800174p (University of Minnesota, 2009)
pKi: −log10 of the molar value.

Biological target: Mu-type opioid receptor (Homo sapiens, UniProt P35372)
Assay: Displacement of [3H]DAMGO from mu opioid receptor expressed in CHO cells
Outline: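 Membranes came from CHO cells stably expressing MOP receptor alone or with CCK2 receptor. They were incubated with [3H]DAMGO (0.4 nM) plus increasing unlabeled ligand for 2 h at room temperature in KRH, pH 7.4, with 0.2% BSA and soybean trypsin inhibitor. Nonspecific binding was set with 1 μM DAMGO. Samples were filtered on PEI-soaked GF/C and scintillation counted; Ki and Bmax (pmol/mg protein) came from LIGAND analysis. Mean±S.E.M., 3-5 experiments.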

Chain of Mu-type opioid receptor (P35372 whole entry): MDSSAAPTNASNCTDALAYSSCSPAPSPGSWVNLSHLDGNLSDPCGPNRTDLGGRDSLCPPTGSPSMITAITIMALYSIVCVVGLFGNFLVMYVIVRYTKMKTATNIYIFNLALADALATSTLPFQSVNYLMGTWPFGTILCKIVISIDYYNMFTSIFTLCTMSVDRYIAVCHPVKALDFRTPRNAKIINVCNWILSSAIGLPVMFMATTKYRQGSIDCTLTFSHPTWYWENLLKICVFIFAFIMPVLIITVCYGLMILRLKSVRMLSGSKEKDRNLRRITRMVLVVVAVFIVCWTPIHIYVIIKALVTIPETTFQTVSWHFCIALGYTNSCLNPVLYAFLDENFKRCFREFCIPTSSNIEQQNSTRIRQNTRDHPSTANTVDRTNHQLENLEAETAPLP

| SMILES | pKi |
| --- | --- |
| CNC(=O)COCC(=O)NCCCCNC(=O)COCC(=O)N[C@H]1CC[C@@]2(O)[C@H]3Cc4cc(O)cc5c4[C@@]2(CCN3C)[C@H]1O5 [2-({[(1S,5R,13R,14S,17S)-9,17-dihydroxy-4-methyl-12-oxa-4-azapentacyclo[9.6.1.0^{1,13}.0^{5,17}.0^{7,18}]octadeca-7(18),8,10-trien-14-yl]carbamoyl}methoxy)-N-(4-{2-[(methylcarbamoyl)methoxy]acetamido}butyl)acetamide] | 7.53 |

Biological target: not listed separately
Assay: Displacement of [3H]DAMGO from CCK2R-MOPR coexpressed in CHO cells

| SMILES | pKi |
| --- | --- |
| CN1C(=O)[C@H](NC(=O)Nc2cccc(OCCNC(=O)COCC(=O)NCCNC(=O)COCC(=O)N[C@H]3CC[C@@]4(O)[C@H]5Cc6cc(O)cc7c6[C@@]4(CCN5C)[C@H]3O7)c2)N=C(c2ccccc2)c2ccccc21 [1-{1-Diglycoldiamide-2-[m-(R(+)-1)ureaphenoxy]ethane}-2-(N-oxymorphyldiglycoldiamide)ethane] | 8.14 |
| CN1C(=O)[C@H](NC(=O)Nc2cccc(OCCNC(=O)COCC(=O)NCCCCCCNC(=O)COCC(=O)N[C@H]3CC[C@@]4(O)[C@H]5Cc6cc(O)cc7c6[C@@]4(CCN5C)[C@H]3O7)c2)N=C(c2ccccc2)c2ccccc21 [1-{1-Diglycoldiamide-6-[m-(R(+)-1)ureaphenoxy]ethane}-2-(N-oxymorphyldiglycoldiamide)hexane] | 7.79 |
| CN1C(=O)[C@H](NC(=O)Nc2cccc(OCCNC(=O)COCC(=O)N[C@H]3CC[C@@]4(O)[C@H]5Cc6cc(O)cc7c6[C@@]4(CCN5C)[C@H]3O7)c2)N=C(c2ccccc2)c2ccccc21 [N-{m-[R(+)-1]Ureaphenoxy}ethyl-N'-oxymorphyldiglycoldiamide] | 7.85 |
| CN1C(=O)[C@H](NC(=O)Nc2cccc(OCCNC(=O)COCC(=O)NNC(=O)COCC(=O)N[C@H]3CC[C@@]4(O)[C@H]5Cc6cc(O)cc7c6[C@@]4(CCN5C)[C@H]3O7)c2)N=C(c2ccccc2)c2ccccc21 [N-{m-[R(+)-1]Ureaphenoxy}ethyldiglycolamidehydrazide-N'-oxymorphyldiglycolamidedihydrazide] | 8.41 |
| C[C@@H](NC(=O)[C@@H](N)Cc1ccc(O)cc1)C(=O)NCC(=O)N(C)[C@@H](Cc1ccccc1)C(=O)NCCO [[tyrosyl-3,5-3H(N)]-D-Ala2-Mephe4-glyol5-enkephalin] | 7.96 |
